Assay outcomes: PubChem BioAssay, The Scripps Research Institute Molecular Screening Center
DDE Tn7 FP inh = disrupts Tn7 cyclic peptide binding to fibrin D-Dimer-E complex. inhibition, % at 8.3 µM. FP displacement of FITC-Tn7 peptide from fibrin DD(E); 0% = median of compound wells per plate. P02675. actives 0.13% (n = 370,000);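 active = inhibition above the mean of compounds falling within the control limits plus 3 SD of them, cut at about 14% in these data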;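 note: 0% = plate median of compound wells and 100% = 10 µM Aha-Tn7 peptide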
Target sequence (P02675 whole entry, looked up): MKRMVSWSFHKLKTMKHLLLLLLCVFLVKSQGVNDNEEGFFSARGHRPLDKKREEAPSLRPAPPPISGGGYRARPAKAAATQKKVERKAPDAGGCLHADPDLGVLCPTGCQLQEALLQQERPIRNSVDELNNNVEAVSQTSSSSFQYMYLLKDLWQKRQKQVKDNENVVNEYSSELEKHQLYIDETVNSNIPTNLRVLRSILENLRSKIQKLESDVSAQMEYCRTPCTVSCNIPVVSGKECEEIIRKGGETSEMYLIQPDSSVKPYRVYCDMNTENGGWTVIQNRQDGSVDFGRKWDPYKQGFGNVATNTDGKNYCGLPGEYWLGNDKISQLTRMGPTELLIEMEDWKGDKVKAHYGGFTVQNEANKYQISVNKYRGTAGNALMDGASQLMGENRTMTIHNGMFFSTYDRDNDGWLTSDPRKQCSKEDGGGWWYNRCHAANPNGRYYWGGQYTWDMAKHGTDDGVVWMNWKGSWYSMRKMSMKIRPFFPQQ
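System: human fibrin DD(E); quantity: Fibrin-DD(E) at 2 µM final; also added: fluorescent Tn7 probe at 0.1 µM; compound dosing: single nominal test concentration of 8.3 µM per compound; schedule: 10 min preincubation, 3 h with tracer, room temperature; detection: fluorescence polarization of the labelled Tn7 tracer; repeats: one replicate per compound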
HTRA1 inh = HTRA1 (human) protease inhibition. recombinant HTRA1, FP-rhodamine activity-based probe, fluorescence polarization. actives 0.5% (n = 340,000). AID 504803. Q92743. inhibition, % at 5.96 µM; in the data active = inhibition above about 36%;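 note: 0% = enzyme with DMSO and 100% = wells lacking enzyme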
Tn6 DDE FP = inhibitors of Tn6 peptide binding to human fibrin DD(E); P02675; Fibrin DD(E) TRITC-Tn6 fluorescence polarization displacement; inhibition, % at 8.3 µM; actives 0.21% (n = 370,000);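 active = inhibition above a per-campaign cutoff: mean of compounds within control limits plus 3 SD, cut at about 15% in these data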;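 note: 0% = median of all compound wells on the plate and 100% = blocking peptide control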
ABHD4 inh = inhibitors of mouse ABHD4; Q8VD66; purified mABHD4, FP-Rh probe fluorescence polarization; inhibition, % at 8.92 µM; actives 0.54% (n = 370,000); AID 720543;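 active = inhibition exceeding the mean over every tested compound plus 3 SD, cut at about 30% in these data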;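 note: 0% = plate median of compound wells and 100% = S159A mutant with DMSO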
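Assay system: Wild-type mouse ABHD4 protein | Medium: HEPES pH 7.0 buffer, 150 mM NaCl, 0.01% Pluronic F-127 | Incubation: Enzyme–compound pre-incubation 45 min, then probe 60 min, both 25 °C | Technique: Fluorescence polarization with parallel and perpendicular emission, 525/598 nm | Evaluation: % inhibition of FP-Rh probe binding versus controls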
TCR-CD3 inh = human TCR-CD3 binding inhibition; TAMRA-labeled TCR probe fluorescence, biochemical; inhibition, % at 9.4 µM; actives 0.37% (n = 360,000); AID 651800; in the data active = inhibition above about 19%;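 note: recombinant mutant TCR 2C K166C tagged with TAMRA read by polarization; 0% = receptor in buffer alone and 100% = receptor with positive control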
ABHD4 confirm = confirmation of mouse ABHD4 inhibitors; actives 55% (n = 1,800); inhibition, % at 8.92 µM; shares compounds with ABHD4 inh; purified mABHD4, FP-Rh probe fluorescence polarization;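 active = mean inhibition across replicates above the hit cutoff set in the primary screen, cut at about 30% in these data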;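 note: 0% = wild-type ABHD4 with DMSO and 100% = catalytically dead S159A mutant with DMSO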
* = called active by the depositor; nt = no result given; + = active, no number. Rows were chosen to be rich in hits. Some 1.3% of all compounds tested hit in one or more screens of this group.

SMILES | DDE Tn7 FP inh | HTRA1 inh | Tn6 DDE FP | ABHD4 inh | TCR-CD3 inh | ABHD4 confirm
COc1ccc2ccccc2c1/C=N/Nc1cccc(C(=O)O)c1 | 3.0 | 5.7 | 0.4 | 37.4* | 13.6 | 32.5*
COc1ccccc1CNc1nc(NCCOc2ccccc2Cl)c2sccc2n1 | 2.1 | nt | -5.3 | 30.6* | -0.3 | 69.2*
O=C(Nc1cccc(Cl)c1)c1cc(N=Nc2ccc([N+](=O)[O-])cc2Cl)ccc1O | 3.8 | 15.7 | -4.7 | 33.2* | -8.1 | 70.5*
CS(=O)(=O)N(CC(=O)N1CCOCC1)c1cccc([N+](=O)[O-])c1 | 4.3 | -3.3 | 9.8 | -1.6 | 0.3 | nt
CCOC(=O)C1=Nc2ccccc2C1=[N+]=[N-] | -2.1 | -12.5 | 6.2 | 5.4 | -7.1 | nt
C[C@H](CO)N1C[C@H](C)[C@H](CN(C)S(=O)(=O)c2cn(C)cn2)Oc2ccc(NC(=O)Nc3ccc(C(F)(F)F)cc3)cc2CC1=O | 0.0 | -45.9 | -13.7 | -35.6 | 3.8 | nt
CCOC(=O)/C=C(\C)Sc1cc(=O)oc2ccccc12 | 7.2 | 1.2 | 4.1 | -2.1 | 6.1 | nt
CC(CCc1ccc(O)cc1)NCCc1ccc(O)c(O)c1 (stereo unspecified) | -1.3 | 32.0 | -7.6 | 32.6* | -9.2 | 14.9
CCOc1ccc2ccccc2c1/C=N/NC(=O)CNC(=O)Cc1ccccc1 | -6.6 | -6.2 | -7.4 | -12.6 | -0.3 | nt
CCc1ccccc1NC(=O)NCc1ccccn1 | 2.5 | 2.6 | -0.8 | 0.0 | -0.6 | nt
COc1cccc(NC(=O)c2ccccc2-c2nc(-c3ccc(F)cc3)no2)c1 | nt | -24.5 | nt | nt | nt | nt
C[C@@H]1ON(C)[C@H]2C[C@H]3c4[nH]c5c(-c6ccc(C(F)(F)F)cc6)cccc5c4CCN3C(=O)[C@@H]12 | 2.1 | nt | 3.1 | 29.6* | 0.6 | 29.0
COc1ccc(NS(=O)(=O)c2ccc(C)c(C(=O)NNC(=O)c3ccccc3O)c2)cc1 | 2.9 | 13.8 | -7.5 | -16.1 | 5.4 | nt
CCOC(=O)c1sc(=S)n(-c2ccc3c(c2)OCO3)c1N | 0.2 | -3.0 | 7.8 | 6.2 | -0.3 | nt
Cc1cccc2cc(/C=N/Nc3ccc(C(=O)O)cc3)c(Cl)nc12 | 0.8 | -1.1 | -1.1 | 38.3* | 12.3 | 43.6*
O=C(O)c1cc(N/N=C/C=C/c2ccccc2[N+](=O)[O-])ccc1Cl | -9.3 | 10.2 | -9.7 | 30.1* | 0.5 | 35.8*
CC(=O)OCCCNc1cc(SCc2ccco2)c2nonc2c1[N+](=O)[O-] | 1.0 | 7.7 | -4.0 | 48.8* | 13.0 | 10.7
Nc1ccc(O)cc1C(=O)OCC(=O)c1ccc(C2CCCCC2)cc1 | 0.5 | 29.0 | -13.0 | 53.5* | 2.9 | 38.5*
O=C(c1ccco1)N1CCN(c2nc3ccccc3n3nnnc23)CC1 | -2.7 | -1.6 | -4.8 | 5.5 | -0.1 | nt
CCN(CC)CCOc1ccc2c(c1)C(=NO)c1cc(OCCN(CC)CC)ccc1-2 | 7.1 | -1.0 | 2.5 | -3.6 | -2.4 | nt
COC(=O)C1C(=O)N(S(=O)(=O)c2ccc([N+](=O)[O-])cc2)c2ccccc21 (stereo unspecified) | -4.9 | nt | 5.4 | 3.0 | 6.5 | nt
O=C(Nc1ccc2[nH]ccc2c1)c1cc(-c2ccc(Cl)cc2)nc2ccccc12 | -1.0 | nt | -0.2 | -31.1 | nt | nt
COc1ccccc1NS(=O)(=O)c1ccc(O)c(C(=O)OCc2cccc([N+](=O)[O-])c2)c1 | 1.5 | -11.5 | -3.7 | 31.7* | 1.1 | 38.0*
Nc1ccc2c(c1)C(=NO)c1cc([N+](=O)[O-])ccc1-2 | 3.3 | 10.4 | -0.9 | 6.3 | -48.6 | nt
Fc1ccc(-c2csc3nnc(SCc4cccnc4)n23)cc1 | -10.7 | 1.4 | -1.8 | 0.5 | 3.3 | nt
SMILES | DDE Tn7 FP inh | HTRA1 inh | Tn6 DDE FP | ABHD4 inh | TCR-CD3 inh | ABHD4 confirm
COc1ccc(-n2nc3c(=O)[nH][nH]c3cc2=O)cc1 | 0.6 | 16.3 | -8.0 | 31.5* | -6.2 | 42.1*
C=CCn1c(SCC(=O)c2ccc(OC)cc2)nnc1-c1cc2cccc(OC)c2o1 | -7.8 | -0.1 | -2.9 | 4.0 | -1.0 | nt
COc1ccccc1CNc1nc(NCc2ccc(C(C)C)cc2)c2sccc2n1 | 1.5 | nt | 5.2 | 35.6* | 2.6 | 33.6*
COc1cc(Cl)cc(C(c2c(C(=O)O)[nH]c3ccccc23)c2c(C(=O)O)[nH]c3ccccc23)c1O | 0.3 | 1.6 | -1.7 | 42.6* | 12.2 | 55.2*
NC(CO)c1csc(Nc2ccc(C(F)(F)F)cn2)n1 (stereo unspecified) | 2.1 | nt | -0.9 | -2.1 | -0.3 | nt
Cn1c(=O)c2c(nc(SCc3nn[nH]n3)n2Cc2ccccc2F)n(C)c1=O | 3.4 | 7.9 | 3.8 | + | 4.8 | 7.3
O=C(NC(Cc1c[nH]c2ccccc12)C(=O)N/N=C/c1cccnc1)c1cccs1 (stereo unspecified) | 2.8 | -5.5 | -5.5 | 4.1 | -3.0 | nt
COc1ccc(C2C3=C(CC(C)(C)CC3=O)Oc3ncn4nc(-c5cccnc5)nc4c32)cc1 (stereo unspecified) | 8.2 | 1.9 | -15.1 | 29.6* | 3.0 | -13.0
O=C(Nc1cccn(Cc2c(Cl)cccc2Cl)c1=O)c1ccc(Cl)cc1Cl | 6.9 | -40.2 | -3.3 | 1.0 | 2.2 | nt
Cc1cc(NC(=O)CSc2ccc(-c3nc4cc(C)c(C)cc4[nH]3)cn2)no1 | nt | -16.1 | nt | nt | nt | nt
O=C(O)c1[nH]c2ccccc2c1C(c1cc(Br)ccc1O)c1c(C(=O)O)[nH]c2ccccc12 | 10.4 | 1.4 | 3.5 | 43.3* | 8.7 | 47.2*
O=C(O)CC(C(=O)O)N1C(=O)/C(=C/C=C/c2ccco2)SC1=S (stereo unspecified) | 8.7 | 22.0 | -2.2 | 34.8* | 3.4 | 3.0
Cc1[nH]c2ccccc2c1CC(=O)Nc1ccc(Oc2cccnc2)cc1 | 3.1 | nt | -7.8 | 8.1 | 2.1 | nt
Nc1nc(N)c(N=O)c(Nc2ccc(Cl)c(Cl)c2)n1 | 10.4 | nt | -14.6 | 30.8* | -2.8 | 33.0*
O=C(O)c1ccc(NS(=O)(=O)c2ccc3c(c2)C2C=CCC2C(c2ccccc2F)N3)cc1 (stereo unspecified) | -2.7 | 21.6 | -14.2 | 42.2* | -1.3 | 25.7
Nc1[nH]n2c(=O)cc(-c3ccccc3)nc2c1N=Nc1ccc(S(N)(=O)=O)cc1 | 7.1 | 13.9 | -1.8 | 32.3* | -7.4 | 36.9*
COc1ccc2nc(C)cc(SCC(=O)N/N=C/c3cccc4ccccc34)c2c1 | 7.0 | -8.4 | 3.8 | -2.5 | 1.3 | nt
O=C(N/N=C/c1ccncc1)c1cc2ccccc2cc1O | -0.5 | 22.0 | -18.2 | 42.6* | -1.9 | 8.1
Oc1cccc2c(NC(=S)Nc3ccc(OC(F)F)cc3)cccc12 | -8.0 | 16.0 | 2.1 | 33.5* | -3.0 | 11.0
O=C(CSc1nnc(-c2ccco2)o1)c1ccc[nH]1 | -0.2 | 8.6 | 6.2 | 8.7 | 7.9 | nt
